Columns and labels:
Substance-P receptor [1] = molecular target: Substance-P receptor (Homo sapiens, UniProt P25103, Q165A); experiment: Binding affinity against Gln165Ala mutant type human Tachykinin receptor 1 expressed in CHO cells was measured by its ability to displace [125I]- Tyr-8 substance P.; format: cell-based
Substance-P receptor [2] = molecular target: T1, Substance-P receptor (Homo sapiens, UniProt P25103); experiment: Binding affinity against human Tachykinin receptor 1 expressed in CHO cells was measured by its ability to displace [125I]- Tyr-8 substance P.; format: cell-based
Substance-P receptor [3] = molecular target: T1, Substance-P receptor; experiment: Binding affinity against wild type human Tachykinin receptor 1 expressed in CHO cells was measured by its ability to displace [125I]- Tyr-8 substance P.; format: cell-based
Cavia porcellus = experiment: Inhibition of substance P-induced dermal plasma extravasation in the guinea pig 1 hr after oral dose; format: functional; conditions: PIG1, Plasma, read-out: ID50 (the source's name)
Procedure, shortened: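 Guinea pigs were dosed orally 1 h before 0.5 pmol substance P was injected into the dorsal skin. Evans blue was given iv before the challenge. Plasma leakage was quantified from dye levels in the skin around the injection sites, and ID50 was expressed in mg/kg.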

Mustela putorius furo [4] = experiment: Maximum change in the mean arterial blood pressure in the anesthetized ferret of substance P at 1 mg/Kg intravenous bolus; format: functional
Procedure, shortened: (§1)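 Ferrets were anesthetized with sodium pentobarbitone (40 mg/kg ip), maintained with sodium barbitalone (300 mg/kg ip), tracheally cannulated and ventilated with room air. Blood pressure was recorded via the femoral artery. Rising cumulative iv bolus doses (vehicle: distilled water, 1 mL/kg, or PEG, 0.5 mL/kg) went in via the femoral vein, with vehicle controls. Maximum change in mean arterial pressure is mean ± SD, n≥3.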

Mustela putorius furo [5] = experiment: Maximum change in the mean arterial blood pressure in the anesthetized ferret of substance P at 0.1 mg/Kg intravenous bolus; format: functional
Procedure, shortened: (§2)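 Pentobarbitone-induced (40 mg/kg ip), barbitalone-maintained (300 mg/kg ip) ferret anesthesia; trachea cannulated, ventilated with room air; blood pressure recorded via femoral artery, compounds given via femoral vein as rising cumulative iv boluses in distilled water (1 mL/kg) or poly(ethylene glycol) (0.5 mL/kg), matched vehicle controls. Maximum change in mean arterial pressure, mean ± SD, at least three determinations.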

Mustela putorius furo [6] = experiment: Maximum change in the mean arterial blood pressure in the anesthetized ferret of substance P at 0.3 mg/Kg intravenous bolus; format: functional; procedure, shortened: as §2
Mustela putorius furo [7] = experiment: Effect on heart rate of substance P antagonist was determined as change heart rate in the anesthetized ferret at 3 mg/Kg intravenous bolus; format: functional
Procedure, shortened: (§3)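 Ferrets anesthetized with sodium pentobarbitone (40 mg/kg ip), maintained with sodium barbitalone (300 mg/kg ip); tracheal cannula with artificial ventilation on room air; femoral artery cannulated for recording, femoral vein for dosing. Rising cumulative iv bolus doses, in distilled water (1 mL/kg) or poly(ethylene glycol) (0.5 mL/kg), with matched vehicle controls. Change in heart rate, mean ± SD of at least three determinations.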

Mustela putorius furo [8] = experiment: Effect on heart rate of substance P antagonist was determined as change heart rate in the anesthetized ferret at 0.1 mg/Kg intravenous bolus; format: functional; procedure, shortened: as §3
Mustela putorius furo [9] = experiment: Effect on heart rate of substance P antagonist was determined as change heart rate in the anesthetized ferret at 0.3 mg/Kg intravenous bolus; format: functional; procedure, shortened: as §3
Mustela putorius furo [10] = experiment: Effect on heart rate of substance P antagonist was determined as change heart rate in the anesthetized ferret at 1 mg/Kg intravenous bolus; format: functional; procedure, shortened: as §3
Mustela putorius furo [11] = experiment: Maximum change in the mean arterial blood pressure in the anesthetized ferret of substane P at 0.1 mg/Kg intravenous bolus; format: functional; procedure, shortened: as §2
Mustela putorius furo [12] = experiment: Maximum change in the mean arterial blood pressure in the anesthetized ferret of substane P at 0.3 mg/Kg intravenous bolus; format: functional; procedure, shortened: as §2
Mustela putorius furo [13] = experiment: Maximum change in the mean arterial blood pressure in the anesthetized ferret of substane P at 1 mg/Kg intravenous bolus; format: functional; procedure, shortened: as §2
Mustela putorius furo [14] = experiment: Maximum change in the mean arterial blood pressure in the anesthetized ferret of substane P at 3 mg/Kg intravenous bolus; format: functional; procedure, shortened: as §2
Mustela putorius furo [15] = experiment: Maximum change in the mean arterial blood pressure in the anesthetized ferret of substance P at 3 mg/Kg intravenous bolus; format: functional; procedure, shortened: as §1

Chain of Substance-P receptor (Homo sapiens, UniProt P25103, Q165A) (P25103 whole entry Q165A): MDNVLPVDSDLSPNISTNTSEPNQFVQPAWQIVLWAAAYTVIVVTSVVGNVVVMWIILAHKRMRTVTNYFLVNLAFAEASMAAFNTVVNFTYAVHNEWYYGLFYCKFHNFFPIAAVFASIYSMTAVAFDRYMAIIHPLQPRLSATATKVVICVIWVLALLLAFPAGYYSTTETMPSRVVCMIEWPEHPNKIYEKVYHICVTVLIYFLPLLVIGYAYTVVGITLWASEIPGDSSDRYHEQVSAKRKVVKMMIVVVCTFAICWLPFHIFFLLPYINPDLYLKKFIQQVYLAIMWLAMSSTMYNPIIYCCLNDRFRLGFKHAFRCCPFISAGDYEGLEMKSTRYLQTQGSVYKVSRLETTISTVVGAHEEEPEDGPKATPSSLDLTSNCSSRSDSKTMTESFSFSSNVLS
T1 sequence (P25103 whole entry): as the sequence (P25103 whole entry Q165A) above, with A165Q counted along it

`O=C(CCCN1CCOCC1)N[C@@H](Cc1c[nH]c2ccccc12)C(=O)CCc1cc(C(F)(F)F)cc(C(F)(F)F)c1` was tested, and the IC50 (Substance-P receptor [1]) was 1.4 nM, the IC50 (Substance-P receptor [2]) was 0.17 nM and the IC50 (Substance-P receptor [3]) was 0.24 nM.

In the case of `CN(C)CCCC(=O)N[C@@H](Cc1c[nH]c2ccccc12)C(=O)CCc1cc(C(F)(F)F)cc(C(F)(F)F)c1`, the ED50 (Cavia porcellus) is reported as 4 mg/kg and the IC50 (Substance-P receptor [2]) is reported as 0.7 nM.

`O=C(Cc1cnc[nH]1)N[C@@H](Cc1c[nH]c2ccccc12)C(=O)CCc1cc(C(F)(F)F)cc(C(F)(F)F)c1` was tested, and the IC50 (Substance-P receptor [2]) was 3.8 nM.

`O=C(Cc1ccncc1)N[C@@H](Cc1c[nH]c2ccccc12)C(=O)CCc1cc(C(F)(F)F)cc(C(F)(F)F)c1` was tested, and the MABP (Mustela putorius furo [4]) was -20, the ED50 (Cavia porcellus) was 1.9 mg/kg and the IC50 (Substance-P receptor [1]) was 10 nM. It also gave an IC50 (Substance-P receptor [2]) of 0.5 nM and an IC50 (Substance-P receptor [3]) of 0.4 nM.

For `COc1ccccc1CN[C@H]1CCCN[C@H]1c1ccccc1` [CP-99994], the MABP (Mustela putorius furo [5]) was 10, the MABP (Mustela putorius furo [6]) was 13 and the MABP (Mustela putorius furo [4]) was 12. It also gave an ED50 (Cavia porcellus) of 1.6 mg/kg.

`COc1ccccc1CN[C@H]1C2CCN(CC2)[C@H]1C(c1ccccc1)c1ccccc1` [CP-96345] was tested, and the “Change in heart rate” value (Mustela putorius furo [7]) was 65, the “Change in heart rate” value (Mustela putorius furo [8]) was 7 and the “Change in heart rate” value (Mustela putorius furo [9]) was 13. The “Change in heart rate” value (Mustela putorius furo [10]) was 21, the MABP (Mustela putorius furo [11]) was 11 and the MABP (Mustela putorius furo [12]) was 21. The MABP (Mustela putorius furo [13]) was 46 and the MABP (Mustela putorius furo [14]) was 63.

Molecule `CC(=O)N[C@H](COCc1cc(C)cc(C)c1)Cc1c[nH]c2ccccc12` has an IC50 (Substance-P receptor [2]) of 767 nM.

Work on `O=C(CN1CCOCC1)N[C@@H](Cc1c[nH]c2ccccc12)C(=O)CCc1cc(C(F)(F)F)cc(C(F)(F)F)c1` yielded an IC50 (Substance-P receptor [1]) of 4 nM, an IC50 (Substance-P receptor [2]) of 3.5 nM and an IC50 (Substance-P receptor [3]) of 2 nM.

In the case of `O=C(CCC1CCNCC1)N[C@@H](Cc1c[nH]c2ccccc12)C(=O)CCc1cc(C(F)(F)F)cc(C(F)(F)F)c1`, the IC50 (Substance-P receptor [2]) is reported as 0.37 nM.

With `O=C(CCc1cc(C(F)(F)F)cc(C(F)(F)F)c1)[C@H](Cc1c[nH]c2ccccc12)NC(=O)C12CCN(CC1)CC2` the “Change in heart rate” value (Mustela putorius furo [7]) was 1, the “Change in heart rate” value (Mustela putorius furo [8]) was 3 and the “Change in heart rate” value (Mustela putorius furo [9]) was 2. For the same molecule, the “Change in heart rate” value (Mustela putorius furo [10]) was 1, the MABP (Mustela putorius furo [5]) was 2 and the MABP (Mustela putorius furo [6]) was 4. The MABP (Mustela putorius furo [4]) was 18, the MABP (Mustela putorius furo [15]) was 34 and the ED50 (Cavia porcellus) was 1.8 mg/kg. For the same molecule, the IC50 (Substance-P receptor [1]) was 8 nM, the IC50 (Substance-P receptor [2]) was 0.9 nM and the IC50 (Substance-P receptor [3]) was 1 nM.

`O=C(CCCN1CCCC1)N[C@@H](Cc1c[nH]c2ccccc12)C(=O)CCc1cc(C(F)(F)F)cc(C(F)(F)F)c1` gave an IC50 (Substance-P receptor [2]) of 0.3 nM.

With `CN(C)CCCCC(=O)N[C@@H](Cc1c[nH]c2ccccc12)C(=O)CCc1cc(C(F)(F)F)cc(C(F)(F)F)c1` the IC50 (Substance-P receptor [2]) was 0.6 nM.

`O=C(CCN1CCCCC1)N[C@@H](Cc1c[nH]c2ccccc12)C(=O)CCc1cc(C(F)(F)F)cc(C(F)(F)F)c1` gave an IC50 (Substance-P receptor [2]) of 0.6 nM.

`CN(C)CCC(=O)N[C@@H](Cc1c[nH]c2ccccc12)C(=O)CCc1cc(C(F)(F)F)cc(C(F)(F)F)c1` was tested, and the ED50 (Cavia porcellus) was 10 mg/kg.

`FC(F)(F)c1cccc(CO[C@H]2C3CCN(CC3)[C@H]2C(c2ccccc2)c2ccccc2)c1` showed an IC50 (Substance-P receptor [1]) of 2100 nM, an IC50 (Substance-P receptor [2]) of 53 nM and an IC50 (Substance-P receptor [3]) of 53 nM.

Molecule `O=C(CCc1ccncc1)N[C@@H](Cc1c[nH]c2ccccc12)C(=O)CCc1cc(C(F)(F)F)cc(C(F)(F)F)c1` has an IC50 (Substance-P receptor [2]) of 0.47 nM.

`Cc1cc(C)cc(CN(C)C(=O)[C@H](Cc2c[nH]c3ccccc23)NC(=O)c2ccccc2)c1` was tested, and the IC50 (Substance-P receptor [2]) was 1030 nM.
